# Shown are actives, neighbours in structure and some others; about 0.55% of the full set was active somewhere.
# V1aR counter = activates human V1a receptor in oxytocin agonist counter-screen | CHO-V1R cells, Fluo-8 calcium fluorescence, agonist mode; 0% DMSO, 100% 3 nM vasopressin | AID 2797 | activation, % at 3 µM | P37288 | actives 0.25% (n = 320,000);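 active = activation above the mean activation of all tested compounds plus 3 SD, per screening run, cut at about 20% in these data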;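 note: signal is peak over basal fluorescence ratio across a 100 second FLIPR read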
# Target sequence (P37288 whole entry, looked up): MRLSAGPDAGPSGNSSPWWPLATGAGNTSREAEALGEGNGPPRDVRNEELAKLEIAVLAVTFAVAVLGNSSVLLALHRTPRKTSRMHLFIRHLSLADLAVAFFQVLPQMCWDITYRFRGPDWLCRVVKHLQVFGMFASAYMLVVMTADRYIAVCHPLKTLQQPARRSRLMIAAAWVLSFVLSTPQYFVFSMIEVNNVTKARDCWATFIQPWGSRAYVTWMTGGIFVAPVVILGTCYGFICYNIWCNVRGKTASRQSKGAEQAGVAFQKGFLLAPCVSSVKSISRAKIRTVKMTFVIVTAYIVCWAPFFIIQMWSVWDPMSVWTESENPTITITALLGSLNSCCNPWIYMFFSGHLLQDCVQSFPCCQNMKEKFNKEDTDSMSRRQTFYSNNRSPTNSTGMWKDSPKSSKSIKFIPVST
# OXTR agonist = agonists of human oxytocin receptor | AID 2435 | CHO-OTR cells, Fluo-8 calcium fluorescence; normalized: DMSO 0%, oxytocin 100% | actives 0.32% (n = 320,000) | activation, % at 3 µM | P30559;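 active = activation above the mean of all tested compounds plus 3 SD, cutoff set per screening run, cut at about 20% in these data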;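 note: peak over basal fluorescence ratio from a 100 s FLIPR kinetic read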
# zfTRPN1 agonist = zebrafish TRPN1 (NompC) channel agonism; HEK293 zebrafish TRPN1-YFP, Fluo-8 calcium fluorescence; 100% = response to 87 µM carbachol; activation, % at 3 µM; actives 0.18% (n = 220,000); AID 1424;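 active = activation above its plate's cutoff, the mean activation of test wells on that plate plus 3 SD, cut at about 19% in these data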;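 note: 0% = DMSO alone and 100% = 87 µM carbachol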
#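 Material: zebrafish TRPN1-YFP in HEK293 cells; Doses: single test compound dose, 3 µM nominal, 0.3% DMSO; Timing: dye loading 1 h at 37 °C, then 30 min room temperature; Technique: intracellular calcium fluorescence with Fluo-8; Benchmarks: high carbachol 87 µM, low DMSO alone.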
# TRPML3 ag = human mucolipin-3 channel agonism; HEK293 TRPML3-YFP, Fluo-8 calcium fluorescence; 100% = the carbachol control signal; actives 0.29% (n = 220,000); activation, % at 3 µM; Q8TDD5;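 active = activation above its plate's cutoff, the mean activation of the plate's test wells plus 3 SD, cut at about 12% in these data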;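 note: 0% = DMSO only wells and 100% = carbachol wells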
#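 Test system: HEK293 cells stably carrying human TRPML3-YFP; Doses: single dose, 3 µM final nominal compound, 0.3% DMSO final; Schedule: dye loading 1 h 37 °C then 30 min ambient, 125 s read; Technique: Fluo-8 calcium fluorescence; Benchmarks: high control carbachol 87 µM, low control DMSO.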
# OXTR potentiator = human OXTR potentiation; P30559; CHO-OTR cells, Fluo-8 calcium fluorescence, potentiator mode; 0% = oxytocin EC15, 100% = EC100; activation, % at 3 µM; actives 0.061% (n = 320,000);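 active = activation above that plate's cutoff, the mean activation of tested compounds plus 3 SD, cut at about 6.6% in these data, passing the limit was not always enough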;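 note: 100% uses oxytocin at 75 nM as the full agonist control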
#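 Assay system: CHO-OTR cells, human receptor / Also added: oxytocin at about EC15, sub-maximal agonist stimulus / Dosing: single dose, 3.0 µM nominal final compound concentration / Incubation: 6 min pre-incubation, 100 s read / Technique: Fluo-8 calcium dye fluorescence / Read-out: % activation vs EC15 and EC100 oxytocin / Benchmarks: EC15 oxytocin low, 75 nM oxytocin high / Replicates: singlicate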
# OXTR agonist cf = human OXTR agonism, confirmation. shares compounds with OXTR agonist. CHO-OTR cells, Fluo-8 calcium fluorescence, agonist. activation, % at 3 µM. actives 20% (n = 390);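 active = mean activation above about 20% derived from the earlier single-dose screen, limit read from the data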;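 note: peak over minimum fluorescence ratio per well during a 100 second FLIPR read; 0% = DMSO alone and 100% = oxytocin high control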
# V1R ag counter 3x = V1R agonism in triplicate, counter-screen for OXTR agonists | AID 434991 | actives 10% (n = 390) | activation, % at 3 µM | CHO-V1R cells, Fluo-8 calcium fluorescence, agonist | shares compounds with OXTR agonist;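 active = mean activation over triplicate exceeds the hit threshold set in the earlier primary screen, cut at about 20% in these data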;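 note: peak over basal fluorescence ratio within a 100 second read; 0% = DMSO alone and 100% = 3 nM vasopressin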
# OXTR pot cf = human OXTR potentiation, confirmation. shares compounds with OXTR potentiator. CHO-OTR cells, Fluo-8 calcium fluorescence; scaled from low-dose to maximal oxytocin. activation, % at 3 µM. 180 tested, under 10 active. AID 434985;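 active = mean percent activation over triplicates above a cutoff set from solvent-only control plates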;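 note: compounds tested in the presence of an EC15 dose of oxytocin; 0% = EC15 oxytocin with DMSO and 100% = EC100 oxytocin with DMSO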
# Starred values were filed as active, the others as inactive; / = no result shown.
SMILES,V1aR counter,OXTR agonist,zfTRPN1 agonist,TRPML3 ag,OXTR potentiator,OXTR agonist cf,V1R ag counter 3x,others
Cc1ccc(N2C(=O)c3ccc(C(=O)N4CCN(c5ccc(C)c(C)c5)CC4)cc3C2=O)cc1,0,0,-1,1,-3,/,/,
CCCc1nnc(NC(=O)Cn2c(=O)sc3ccccc32)s1,11,21*,2,1,-9,8,5,
Cc1cccn2cc(CNC(=O)C3CCCCC3)nc12,0,0,0,1,-1,/,/,
O=C(Nc1ccc([N+](=O)[O-])cc1Cl)c1cc(Cl)ccc1O,13,21*,/,/,-18,15,13,
CCOc1ccc(N(CC(=O)N2CCOCC2)S(=O)(=O)c2ccc(Cl)cc2)cc1,1,0,/,/,-7,/,/,
COc1ccccc1-[n+]1c(C)cc(/C=C2\Sc3ccccc3N2C)cc1C,12,26*,26*,12*,-14,26*,26*,
CCOC(=O)CSc1nc2c(sc(=S)n2-c2ccccc2OC)c(=O)n1-c1ccccc1OC,1,-2,/,/,-10,/,/,
CC(NCC(O)COc1ccc2ccccc2c1)c1ccccc1 (stereo unspecified),13,22*,/,/,-18,10,7,
OCCN1CCN(C2CCC(c3ccc(F)cc3)c3ccc(F)cc32)CC1 (stereo unspecified),17,31*,/,/,-14,3,1,
CCOC(=O)N[C@H](Cc1c[nH]c2ccccc12)C(=O)NC1CC1,0,1,-1,-1,10*,/,/,OXTR pot cf=-2
CNC(=S)NNC(=O)c1cccs1,-1,0,0,1,-13,/,/,
O=C(NC(=S)Nc1ccccc1N1CCOCC1)c1ccc(Br)cc1,1,-1,/,/,14*,/,/,OXTR pot cf=3
O=C(O)C(Cc1ccccc1)NC(=O)C(Cc1ccccc1)NC(=O)C12CC3CC(CC(C3)C1)C2 (stereo unspecified),0,-1,/,/,-8,/,/,
COc1ccc(C(=O)NNC(=O)c2ccc(F)c(S(=O)(=O)N3CCOCC3)c2)cc1,1,2,/,/,14*,/,/,OXTR pot cf=-5
CCN(CC)S(=O)(=O)c1ccc(N2CCOCC2)c(NS(=O)(=O)c2ccc(C)c(C)c2)c1,0,-3,0,1,-3,/,/,
CC(=O)c1ccc(NC(=O)CN2CCCCCC2)cc1,1,21*,/,/,-7,1,0,
CC1(C)Cc2cccc(Oc3ccc(S(=O)(=O)N4CCCC4)cn3)c2O1,-1,-2,-1,2,-9,/,/,
CC[n+]1c(/C=C(\C)OC)sc2ccccc21,/,/,-2,1,/,/,/,
CCN(CC)CCNc1ncnc2c1[nH]c1ccc(OC)cc12,-1,0,2,0,1,/,/,
OCC[C@H]1C[C@H](O)[C@@H](O)[C@@]2(CCc3ccccc3O2)O1,1,1,/,/,-10,/,/,
COc1ccc(-n2c(O)c(/C=N/NS(=O)(=O)c3ccc(C)cc3)c3ccccc3c2=O)cc1OC,9,32*,-1,1,-16,15,13,
Cc1ccc(OCc2nnc(SCC(=O)Nc3sc(C)c(C)c3C#N)n2C)cc1,0,21*,0,1,-19,-1,-1,
CC(C)C(=O)NCCc1nc(-c2ccc(Cl)cc2)no1,2,2,/,/,-5,/,/,
CC(C)n1nc(Cc2cccc3ccccc23)c(C#N)c1N,0,-1,/,/,-4,/,/,
Cc1ccc(Oc2ccc(NC(=O)C3=CC=CN4CCS(=O)(=O)N=C34)cc2)cc1,7,24*,/,/,-12,9,2,
SMILES,V1aR counter,OXTR agonist,zfTRPN1 agonist,TRPML3 ag,OXTR potentiator,OXTR agonist cf,V1R ag counter 3x,others
CSC1=NSC2=NC(=O)/C(=C\c3coc4ccccc4c3=O)C(=N)N12,18,26*,29*,15*,-11,329*,488*,
Cc1cccn2cc(CNC(=O)c3ccc(Br)o3)nc12,0,-1,0,0,12*,/,/,OXTR pot cf=-3
Oc1ccc(Cl)cc1CNCc1ccc(Cl)nc1,16,20*,/,/,-2,21*,13,
CSc1ccc2c(c1)C(N1CCN(C)CC1)Cc1ccc(F)cc1S2 (stereo unspecified),10,26*,/,/,-8,4,1,
O=C1N/C(=C/c2ccc(N3CCCC3)cc2)C(=O)N1c1ccccc1,4,2,0,0,-3,/,/,
Cc1cccc(OCc2nnc(SCC(=O)Nc3cccc(C(=O)N4CCOCC4)c3)n2C)c1,2,0,-1,1,-13,/,/,
Fc1ccc2[nH]c3c(NCc4ccccc4)ncnc3c2c1,7,24*,/,/,-21,17,13,
Cc1cnc(NC(=O)Cc2ccc(Br)cc2)s1,1,-2,/,/,-5,/,/,
COc1cc(/C=N/OCC(=O)Nc2cc(C)on2)ccc1OCc1ccccc1,15,24*,8,1,-21,16,8,
Cc1cc(C)cc(OCC(O)CN2CCC(CN3C(=O)c4cccc5cccc(c45)C3=O)CC2)c1 (stereo unspecified),16,25*,/,/,-11,3,1,
CCOC(=O)c1sc(NC(=O)Nc2ccc(Cl)cc2)cc1C,14,20*,18,4,-23,11,11,
O=C(NC1CCCCC1)C(c1ccc(F)cc1)N(CCCN1CCOCC1)C(=O)c1ccc(CN2CCOCC2)o1 (stereo unspecified),0,-2,/,/,-10,/,/,
CCC(=O)Nn1c(C2CCC2)nc2ccccc2c1=O,0,-1,/,/,13*,/,/,OXTR pot cf=-2
CCOc1ccc(-n2cnnn2)cc1S(=O)(=O)NC1CC1,0,1,0,0,-6,/,/,
CCOc1ccc(NC(=O)C(C)Oc2ccc(C#N)cc2)cc1S(=O)(=O)N1CCCC1 (stereo unspecified),9,20*,/,/,-10,16,8,
OC(c1cc(C(F)(F)F)nc2c(Cl)cc(Cl)cc12)C1CCCCN1 (stereo unspecified),9,23*,2,2,-15,9,5,
COc1ccc(-n2nc(C(=O)N3CCC(N4CCCCC4)CC3)c3c4ccccc4n(C)c3c2=O)cc1,0,0,/,/,-3,/,/,
Nc1ccc(Br)c2c1C(=O)c1ccccc1C2=O,10,34*,12,9,-13,6,3,
Cc1ccc(/C=C/C(=O)N2CC(=O)Nc3ccccc32)o1,0,0,1,1,-8,/,/,

# Screening results as filed in PubChem.
